Measurements from ChEMBL document CHEMBL5724801, “EUbOPEN Chemogenomics Library - Multiplex” (2024).
Where “and” joins values, the source holds several entries; their conditions need not be identical. Equal entries are not always repeated.

Tested on: Fibroblast
Test: Multiplex assay against human fibroblast
Assay type: toxicity, cell-based
Settings: 12 h, 1 µM, compound concentration 1 uM
How it was run: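 On a CQ1 microscope at 37°C and 5% CO2, live cells were imaged after compound addition. They had been stained at seeding with Hoechst33342, BioTracker Green Microtubule Cytoskeleton Dye, MitoTracker Red and Annexin V Alexa Fluor 680. CellPathfinder machine-learning gating assigned cells to Hoechst high-intensity objects or normal cells, normal cells to healthy, pyknosed or fragmented nuclei, and pyknosed cells to mitotic or apoptotic. Tubulin, mitochondrial-mass and membrane-permeability phenotypes are per cents of healthy-nucleus cells.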

Row | SMILES | Population Apoptotic (%) | Population Fragmented Nuclei (%) | Population Healthy Nuclei (%) | Population Hoechst High Intensity Objects (%) | Population Membrane Permeable-Phenotype (%) | Population Mitochondria Different-Phenotype (%) | Population Mitotic Cells (%) | Population Normal (%) | Population Pyknosed Nuclei (%) | Population Tubulin-Different-Phenotype (%)
1 | Cc1[nH]nc2ccc(-c3cncc(OCC(N)Cc4c[nH]c5ccccc45)c3)cc12 (stereo unspecified) | 18.11% and 24.66% | 16.11% and 10.36% | 41.28% and 56.76% | 0 | 3.25% and 3.97% | 17.07% and 15.08% | 81.89% and 75.34% | 100% | 42.62% and 32.88% | 23.58% and 29.37%
2 | Cc1ccc(-c2ccc(F)cc2COc2ccc(CCC(=O)O)cc2)cc1 | 42% and 37% | 13% and 23% | 64% and 45% |  |  |  | 57% and 62% | 99% and 93% | 21% and 30% | 26%

Same assay, conditions: 12 h, 1 µM, compound concentration 1 uM

Row | SMILES | Total Cell Count
3 | Cc1[nH]nc2ccc(-c3cncc(OCC(N)Cc4c[nH]c5ccccc45)c3)cc12 (stereo unspecified) | 298 and 222
4 | Cc1ccc(-c2ccc(F)cc2COc2ccc(CCC(=O)O)cc2)cc1 | 131 and 148

Same assay, conditions: 12 h, 10 µM, compound concentration 10 uM

Row | SMILES | Population Apoptotic (%) | Population Fragmented Nuclei (%) | Population Healthy Nuclei (%) | Population Hoechst High Intensity Objects (%) | Population Membrane Permeable-Phenotype (%) | Population Mitochondria Different-Phenotype (%) | Population Mitotic Cells (%) | Population Normal (%) | Population Pyknosed Nuclei (%) | Population Tubulin-Different-Phenotype (%)
5 | Cc1[nH]nc2ccc(-c3cncc(OCC(N)Cc4c[nH]c5ccccc45)c3)cc12 (stereo unspecified) | 73.46% and 80.82% | 20.65% and 12.77% | 11.29% and 2.66% | 0% and 0.27% | 2.86% and 10% | 5.71% and 10% | 26.54% and 19.18% | 100% and 99.73% | 68.06% and 84.57% | 22.86% and 10%
6 | Cc1ccc(-c2ccc(F)cc2COc2ccc(CCC(=O)O)cc2)cc1 | 19% and 31% | 15% and 23% | 67% and 51% |  |  |  | 80% and 68% | 99% and 93% | 16% and 25% | 23% and 38%

Same assay, conditions: 12 h, 10 µM, compound concentration 10 uM

Row | SMILES | Total Cell Count
7 | Cc1[nH]nc2ccc(-c3cncc(OCC(N)Cc4c[nH]c5ccccc45)c3)cc12 (stereo unspecified) | 310 and 377
8 | Cc1ccc(-c2ccc(F)cc2COc2ccc(CCC(=O)O)cc2)cc1 | 125 and 136

Same assay, conditions: 24 h, 1 µM, compound concentration 1 uM

Row | SMILES | Population Apoptotic (%) | Population Fragmented Nuclei (%) | Population Healthy Nuclei (%) | Population Hoechst High Intensity Objects (%) | Population Membrane Permeable-Phenotype (%) | Population Mitochondria Different-Phenotype (%) | Population Mitotic Cells (%) | Population Normal (%) | Population Pyknosed Nuclei (%) | Population Tubulin-Different-Phenotype (%)
9 | Cc1[nH]nc2ccc(-c3cncc(OCC(N)Cc4c[nH]c5ccccc45)c3)cc12 (stereo unspecified) | 27.83% and 30.77% | 13.42% and 3.92% | 47.99% and 64.22% | 0 | 0.7% and 2.29% | 10.49% and 14.5% | 72.17% and 69.23% | 100% | 38.59% and 31.86% | 18.88% and 22.14%
10 | Cc1ccc(-c2ccc(F)cc2COc2ccc(CCC(=O)O)cc2)cc1 | 38% and 62% | 16% and 25% | 67% and 46% |  |  |  | 61% and 37% | 97% and 95% | 15% and 27% | 23% and 33%

Same assay, conditions: 24 h, 1 µM, compound concentration 1 uM

Row | SMILES | Total Cell Count
11 | Cc1[nH]nc2ccc(-c3cncc(OCC(N)Cc4c[nH]c5ccccc45)c3)cc12 (stereo unspecified) | 298 and 204
12 | Cc1ccc(-c2ccc(F)cc2COc2ccc(CCC(=O)O)cc2)cc1 | 136 and 139

Same assay, conditions: 24 h, 10 µM, compound concentration 10 uM

Row | SMILES | Population Apoptotic (%) | Population Fragmented Nuclei (%) | Population Healthy Nuclei (%) | Population Hoechst High Intensity Objects (%) | Population Membrane Permeable-Phenotype (%) | Population Mitochondria Different-Phenotype (%) | Population Normal (%) | Population Pyknosed Nuclei (%) | Population Tubulin-Different-Phenotype (%) | Total Cell Count
13 | Cc1[nH]nc2ccc(-c3cncc(OCC(N)Cc4c[nH]c5ccccc45)c3)cc12 (stereo unspecified) | 65.94% and 93.38% | 25.98% and 13.12% | 19.69% and 18.55% | 0 | 10% and 14.63% | 6% and 7.32% | 100% | 54.33% and 68.33% | 24% and 48.78% | 254 and 221
14 | Cc1ccc(-c2ccc(F)cc2COc2ccc(CCC(=O)O)cc2)cc1 | 47% and 46% | 9% and 26% | 75% and 53% |  |  |  | 98% and 92% | 15% and 20% | 20% and 55% | 127 and 136

Same assay, conditions: 24 h, 10 µM, compound concentration 10 uM

Row | SMILES | Population Mitotic Cells (%)
15 | Cc1ccc(-c2ccc(F)cc2COc2ccc(CCC(=O)O)cc2)cc1 | 52% and 53%

Same assay, conditions: 48 h, 1 µM, compound concentration 1 uM

Row | SMILES | Population Apoptotic (%) | Population Fragmented Nuclei (%) | Population Healthy Nuclei (%) | Population Hoechst High Intensity Objects (%) | Population Membrane Permeable-Phenotype (%) | Population Mitochondria Different-Phenotype (%) | Population Mitotic Cells (%) | Population Normal (%) | Population Pyknosed Nuclei (%) | Population Tubulin-Different-Phenotype (%)
16 | Cc1[nH]nc2ccc(-c3cncc(OCC(N)Cc4c[nH]c5ccccc45)c3)cc12 (stereo unspecified) | 32.98% and 38.18% | 11.28% and 7.22% | 53.38% and 64.43% | 0 | 0% and 3.2% | 17.61% and 10.4% | 67.02% and 61.82% | 100 | 35.34% and 28.35% | 13.38% and 9.6%
17 | Cc1ccc(-c2ccc(F)cc2COc2ccc(CCC(=O)O)cc2)cc1 | 56% and 69% | 21% and 29% | 62% and 55% |  |  |  | 43% and 30% | 96 | 15% | 24% and 46%

Same assay, conditions: 48 h, 1 µM, compound concentration 1 uM

Row | SMILES | Total Cell Count
18 | Cc1[nH]nc2ccc(-c3cncc(OCC(N)Cc4c[nH]c5ccccc45)c3)cc12 (stereo unspecified) | 266 and 194
19 | Cc1ccc(-c2ccc(F)cc2COc2ccc(CCC(=O)O)cc2)cc1 | 150 and 155

Same assay, conditions: 48 h, 10 µM, compound concentration 10 uM

Row | SMILES | Population Apoptotic (%) | Population Fragmented Nuclei (%) | Population Healthy Nuclei (%) | Population Hoechst High Intensity Objects (%) | Population Membrane Permeable-Phenotype (%) | Population Mitochondria Different-Phenotype (%) | Population Normal (%) | Population Pyknosed Nuclei (%) | Population Tubulin-Different-Phenotype (%) | Total Cell Count
20 | Cc1[nH]nc2ccc(-c3cncc(OCC(N)Cc4c[nH]c5ccccc45)c3)cc12 (stereo unspecified) | 40.43% and 95.45% | 31.02% and 56.65% | 47.22% and 30.64% | 0 | 5.88% and 11.32% | 31.37% and 37.74% | 100% | 21.76% and 12.72% | 35.29% and 66.04% | 216 and 173
21 | Cc1ccc(-c2ccc(F)cc2COc2ccc(CCC(=O)O)cc2)cc1 | 72% and 48% | 11% and 30% | 78% and 45% |  |  |  | 96% and 92% | 9% and 23% |  | 121 and 140

Same assay, conditions: 48 h, 10 µM, compound concentration 10 uM

Row | SMILES | Population Mitotic Cells (%)
22 | Cc1ccc(-c2ccc(F)cc2COc2ccc(CCC(=O)O)cc2)cc1 | 27% and 51%
